rCAG RNA binder – r(CAG) repeat RNA binding; inhibition, % at 3 µM; 370,000 tested, 1.3% active; TO-PRO-1 dye displacement fluorescence;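 active means inhibition above the plate cutoff, the mean of all test compounds on that plate plus 3 SD, cut at about 35% in these data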;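 further: 0% = DMSO alone and 100% = 100 µM mitoxantrone as full dye displacement; higher means more dye released from RNA so lower well fluorescence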
core dimer inh – HCV core protein dimerization inhibition; AID 1899; 300,000 tested, 0.33% active; inhibition, % at 5 µM; TR-FRET GST/Flag-core106 dimerization, 1536-well;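 active means inhibition above the mean of all tested compounds plus 3 SD, set per screening campaign, cut at about 45% in these data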
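Assay system: tagged HCV core106 pair (GST and Flag); medium: KF-containing HEPES buffer, pH 7.45, DTT, CHAPS, BSA; also added: Eu donor and XL665 acceptor anti-tag antibodies; dosing: 5 µM single dose; timing: compound-protein-antibody incubation 4 h at 22.5 °C; signal: TR-FRET 671 and 617 nm emission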
TAAR1 antag – antagonists of human TAAR1; 360,000 tested, 1.5% active; CHO RD-HGA16 TAAR1, Fluo-8 calcium fluorescence, antagonist; AID 624466; Q96RJ0; inhibition, % at 3 µM;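 active means inhibition above a per-plate cutoff, the mean inhibition of test compounds on that plate plus 3 SD, cut at about 49% in these data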;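 further: 0% = DMSO plus EC80 beta-PEA response and 100% = DMSO alone without agonist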
Target sequence (Q96RJ0 whole entry, looked up): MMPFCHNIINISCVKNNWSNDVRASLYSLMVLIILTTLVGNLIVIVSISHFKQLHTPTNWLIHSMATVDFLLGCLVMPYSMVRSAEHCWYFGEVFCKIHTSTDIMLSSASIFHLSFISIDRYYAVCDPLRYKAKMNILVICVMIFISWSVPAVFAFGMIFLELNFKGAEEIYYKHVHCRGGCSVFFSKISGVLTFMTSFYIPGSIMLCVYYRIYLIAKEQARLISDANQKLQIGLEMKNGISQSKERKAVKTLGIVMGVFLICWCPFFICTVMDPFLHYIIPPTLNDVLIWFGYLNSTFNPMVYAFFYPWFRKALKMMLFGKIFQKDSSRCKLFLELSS
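Material: RD-HGA16 CHO cells with stable hTAAR1 and Gα16; Dosing: single nominal final test compound concentration of 3 µM; Schedule: seeding 17-24 h prior, 75-min 37 °C, 30-min RT dye loading; Detection: kinetic Fluo-8 calcium fluorescence measurement; Measure: % inhibition from peak post-agonist over basal fluorescence ratio; Benchmarks: vehicle and agonist controls.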
TAAR1 ag – human TAAR1 agonism. Q96RJ0. CHO RD-HGA16 TAAR1, Fluo-8 calcium fluorescence; vehicle wells 0%, saturating PEA agonist 100%. activation, % at 3 µM. 360,000 tested, 0.99% active. AID 624467;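 active means activation above the mean activation of all test compounds in the run plus 3 SD, cut at about 38% in these data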
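System: CHO RD-HGA16 cells carrying human TAAR1 plus Gα16; Incubation: 17-24 h seeding, 75 min 37 °C dye, 30 min RT; Measured by: Fluo-8 fluorescence, 5 s baseline then 140 s kinetic read; Control set: DMSO and PEA EC100; Replication: single well for each compound.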
HCV NS3 hel inh – inhibitors of Hepatitis C virus NS3 helicase; inhibition, % at 10.9 µM; 290,000 tested, 0.56% active; NS3 helicase DNA unwinding, Cy5 molecular beacon fluorescence;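 active means inhibition above the mean of all tested compounds plus 3 SD, set per campaign, cut at about 35% in these data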;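 further: 0% = DMSO wells and 100% = thioflavine S control wells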
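Assay system: hepatitis C virus NS3 helicase domain fragment enzyme. Also added: annealed dual-labelled DNA beacon duplex, ATP-started. Timing: 1 h reaction at 25 °C, ATP-initiated. Technique: Cy5 fluorescence at 0 and 60 min, beacon hairpin quenching. Evaluation: % inhibition of unwinding. Replication: one well per compound.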
NS3 helicase cf – confirmation of Hepatitis C virus NS3 helicase inhibitors; shares compounds with HCV NS3 hel inh; inhibition, % at 10.9 µM; NS3 helicase DNA unwinding, Cy5 molecular beacon fluorescence; 1,600 tested, 31% active;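 active means inhibition above the mean of all tested compounds plus 3 SD, cutoff set per campaign, cut at about 36% in these data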
DNA FID counter – intercalator displacement, NS3 helicase counter-screen | AID 1945 | inhibition, % at 7.9 µM | shares compounds with HCV NS3 hel inh | 1,600 tested, 4% active | DNA fluorescent intercalator displacement, fluorescence; in the data active means inhibition above about 37%;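 further: 0% = vehicle and 100% = reference compound; higher means more displacement of ethidium bromide from the DNA hairpin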
An asterisk follows results filed as active; . = no result given. Only some compounds are listed: those with a hit (about 3.7% of all), similar ones and a draw of the others.

SMILES	rCAG RNA binder	core dimer inh	TAAR1 antag	TAAR1 ag	HCV NS3 hel inh	others
O=C1NC(=S)N(Cc2ccco2)C(=O)/C1=C\c1cccs1	.	.	.	.	52*	NS3 helicase cf=77*;DNA FID counter=21
O=C(Nc1ccccc1)N1Cc2cc(Br)ccc2-n2nncc2C1	1	.	-6	2	.
O=C1CC[C@@]2(O)[C@H]3Cc4ccc(O)c5c4[C@@]2(CCN3CC2CC2)C1O5 (stereo not given in full)	5	.	-10	0	.
O=C(O)c1cc[c]([Hg][Cl])cc1	.	13	.	.	.
COc1ccc(C(=O)CC(c2ccc3c(c2)OCO3)c2c(O)c3ccccc3oc2=O)cc1OC (stereo not given)	14	.	-11	3	.
N#CC1c2ccccc2-n2nncc2CN1S(=O)(=O)c1cc(Cl)cc(Cl)c1 (stereo not given)	2	.	-15	1	.
CN1CCN(C(=O)Cc2nc3ccccc3[nH]2)CC1	4	-3	-21	11	-2
CC[n+]1c(/C=C/C=C/c2ccc(N(C)C)cc2)sc2ccccc21	18	-29	-5	1	48*	NS3 helicase cf=107*;DNA FID counter=36
NC(Cc1ccccc1)[P+](=O)O (stereo not given)	1	.	.	.	.
C[C@]12CCC(=O)C=C1C=CC1C2CC[C@@]2(C)C1CC[C@@H]2O (stereo not given in full)	1	.	1	5	.
CN(C)[C@@H]1C(=O)C(C(N)=O)=C(O)[C@@]2(O)C(=O)C3=C(O)c4c(O)cccc4[C@@](C)(O)C3C[C@@H]12 (stereo not given in full)	26	-6	-2	1	.
Nc1cccc(SC2CC(=O)N(c3ccc(Cl)cc3C(=O)c3ccccc3)C2=O)c1 (stereo not given)	6	.	21	-1	.
Oc1cc(Cl)ccc1Oc1ccc(Cl)cc1Cl	7	-6	50*	-2	.
COC(=O)C(O)(c1ccc(NC(=O)NC2CCCCC2)cc1)C(F)(F)F (stereo not given)	-4	0	5	4	4
O=C(N/N=C/c1c(O)n(Cc2ccccc2)c(=O)[nH]c1=O)c1ccccc1O	81*	0	-20	0	29
C[C@]12C[C@H](O)[C@@H](O)C[C@@H]1CC[C@@H]1[C@@H]2CC[C@]2(C)C(=O)CC[C@@H]12	-6	.	51*	11	.
OC1CN2CCCC(O)C2C1O (stereo not given)	0	.	-9	1	.
COc1ccc(-n2nnnc2C(c2ccccc2OC(F)(F)F)N2CCC(n3c(=O)[nH]c4ccccc43)CC2)cc1 (stereo not given)	6	.	31	0	.
O=C1NC(=S)NC(=O)C1=Cc1ccc2c(c1)CCN2CCCCl	.	65*	.	.	27
Cc1ccccc1-n1c(O)c(C=Nc2ccc3c(c2)OCO3)c(=O)[nH]c1=O	4	-3	30	13	37*	NS3 helicase cf=-14;DNA FID counter=1
Cc1cc(/C=C2/C(=O)NC(=O)N(Cc3ccco3)C2=O)c(C)n1-c1ccccc1	26	35	-13	0	50*	NS3 helicase cf=7;DNA FID counter=-29
COc1ccc(CN2Cc3cc(N4CCOCC4)ccc3-n3nncc3C2)cc1	1	.	-15	4	.
CC(C)n1c(=O)c(C=Nc2ccc(F)cc2)c(O)n(Cc2ccco2)c1=O	13	23	-15	2	48*	NS3 helicase cf=-5;DNA FID counter=5
CCn1c(O)c(C=Nc2ccc(N3CCOCC3)cc2)c(=O)n(CC)c1=S	6	-5	24	18	40*	NS3 helicase cf=-7;DNA FID counter=-22
NC(Cc1ccc(Cl)cc1)c1csc(Nc2ccccn2)n1 (stereo not given)	11	.	29	44*	.
COC(=O)C(O)(c1ccc(NC(=S)NC(=O)c2ccc(Cl)cc2Cl)c(C)c1)C(F)(F)F (stereo not given)	-4	5	72*	34	-7
CN1C(=O)NC(=O)C(N=Nc2ccc(Cl)cc2)C1=O (stereo not given)	4	.	-17	-1	.
Clc1ccc([C@H]2CC3CCC2N3)cn1 (stereo not given in full)	0	.	-33	5	.
O=C(N/N=C/c1c(O)n(CCc2ccc(F)cc2)c(=O)[nH]c1=O)c1ccncc1	31	-8	-25	7	38*	NS3 helicase cf=-6;DNA FID counter=-13
CN(C)[C@@H]1C(=O)C(C(N)=O)=C(O)[C@@]2(O)C(=O)C3=C(O)c4c(O)ccc(Cl)c4[C@@](C)(O)[C@H]3C[C@@H]12	22	0	8	0	48*	NS3 helicase cf=7;DNA FID counter=20

Assay outcomes from PubChem BioAssay.
